Bioassay records as filed in PubChem.
Shown are actives, neighbours in structure and some others; about 3.1% of the full set was active somewhere.
KCNK3 block – human KCNK3 channel inhibition, primary screen. O14649. CHO-KCNK3 thallium flux, FluxOR fluorescence; hits give low values. B-score at 10 µM. 340,000 compounds, 0.84% hits;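 active means B-score under library mean minus 4 SD, starting fluorescence ratio at most library mean plus 5 SD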;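 further: more negative B-score means stronger inhibition of thallium flux through KCNK3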
Target sequence (O14649 whole entry, looked up): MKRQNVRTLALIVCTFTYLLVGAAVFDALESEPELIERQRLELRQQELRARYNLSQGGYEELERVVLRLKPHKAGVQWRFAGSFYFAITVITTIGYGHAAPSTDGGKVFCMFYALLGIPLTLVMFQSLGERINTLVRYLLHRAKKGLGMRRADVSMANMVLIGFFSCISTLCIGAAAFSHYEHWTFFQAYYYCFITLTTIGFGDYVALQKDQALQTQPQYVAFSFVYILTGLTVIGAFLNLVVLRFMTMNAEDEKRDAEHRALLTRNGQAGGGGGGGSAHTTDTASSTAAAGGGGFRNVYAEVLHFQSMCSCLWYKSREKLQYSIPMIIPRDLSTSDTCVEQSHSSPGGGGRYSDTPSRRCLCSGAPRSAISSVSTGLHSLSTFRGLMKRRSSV
hERG protect – shields human hERG channel from block by proarrhythmic agents; CHO-hERG, FluxOR thallium flux, dofetilide IC70 present; activation (rescue from dofetilide block), less the hit threshold, % at 10 µM; 310,000 compounds, 0.51% hits; AID 1511;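 active means activation above the mean of controls blocked by dofetilide plus 5 SD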;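 further: thallium influx through hERG after potassium depolarization seen as dye fluorescence rise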
KCNK9 inh – blocks the human KCNK9 two-pore domain potassium channel | Q9NPC2 | HEK293 KCNK9, FluxOR thallium flux fluorescence; hits give low values | B-score at 10 µM | 310,000 compounds, 1.2% hits | AID 488922;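 active means ratio B-score over 3 SD below the library mean, with starting fluorescence within 5 SD of its mean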;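 further: negative B-score means less thallium flux so channel inhibition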
KCNQ1 act – human KCNQ1 channel potentiation or activation. P51787. CHO-K1 KCNQ1, thallium flux FluxOR fluorescence; hits give high values. B-score at 10 µM. 310,000 compounds, 0.35% hits. AID 2648;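 active means fluorescence ratio B-score, a plate-corrected score, at least three library SD, with initial intensity B-score within 5 SD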
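Test system: CHO-K1 cells stably expressing KCNQ1 / Medium: assay buffer / Also added: depolarizing K+/Tl+ stimulus, K2SO4 and Tl2SO4 each 12.5 mM in 5x stock / Incubation: 90 min dye loading and 20 min compound exposure, both at room temperature / Signal: thallium influx via FluxOR fluorescence, kinetic imaging / Evaluation: B score of baseline-normalized fluorescence ratio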
KCNQ1 inh – inhibitors of human KCNQ1 potassium channel; B-score at 10 µM; CHO-K1 KCNQ1, FluxOR thallium flux fluorescence; hits give high values; 310,000 compounds, 1.3% hits;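 active means compounds whose thallium flux B-score, printed positive for inhibition, exceeds three library SD while starting fluorescence stays within three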;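 further: channel opened by potassium depolarization with thallium stimulus after 20 min compound exposure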
KCNQ1 inh valid – human KCNQ1 channel inhibition, validation assay; shares compounds with KCNQ1 inh; KCNQ1 cell line, FluxOR thallium flux fluorescence; inhibition, % at 10 µM; 1,600 compounds, 93% hits; AID 588353;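 active means primary screen active, with duplicate mean exceeding buffer control mean plus 3 SD of buffer wells, cut at about 28% in these data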;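 further: 0% = buffer control ratio and 100% = XE991 inhibitor control ratio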
CHO Tl flux – activity in parental CHO cells lacking KCNQ1 | shares compounds with KCNQ1 inh | parental CHO-K1, FluxOR thallium flux fluorescence ratio; hits give low values; zero means no signal rise above baseline | fluorescence ratio (Tl flux) at 10 µM | 1,600 compounds, 21% hits | AID 588366;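 active means mean of duplicate thallium-flux fluorescence ratios in parental host cells more than 5 SD below the buffer control mean, cut at about 0.38 in these data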;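 further: ratio is peak minus minimum fluorescence divided by baseline fluorescence; actives read low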
KCNQ1 APC inh – blocks human KCNQ1 current in automated patch clamp. calls only at 10 µM. AID 624120. shares compounds with KCNQ1 inh. KCNQ1-CHO cells. 490 compounds, 20% hits;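 active means KCNQ1 current drop exceeding 3 SD of negative control wells, seen in both duplicate runs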;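 further: steady state current during a 2 s step from -80 to +40 mV; negative values mean current inhibition and positive values mean potentiation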
KCNQ2 inh – selectivity of KCNQ1 inhibitors: inhibition of rat KCNQ2 channel | KCNQ2 cells, FluxOR thallium flux fluorescence | inhibition, % at 10 µM | 1,600 compounds, 71% hits | shares compounds with KCNQ1 inh | AID 651746;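 active means mean percent inhibition of the KCNQ2 thallium signal more than 5 SD above the buffer-only control wells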;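 further: KCNQ2 expressed in CHO cells; 0% = buffer control wells and 100% = XE-991 inhibitor control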
KCNQ1-KCNE1 inh – KCNQ1 inhibitor that also blocks human KCNQ1/KCNE1 channel; shares compounds with KCNQ1 inh; KCNQ1/KCNE1 cells, FluxOR thallium flux fluorescence; inhibition, % at 10 µM; 1,600 compounds, 77% hits;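 active means mean percent inhibition of duplicate wells above the buffer-only control mean plus 3 SD of those controls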;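 further: 0% = buffer only wells and 100% = XE-991 inhibitor control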
Starred values were filed as active, the others as inactive; i = inactive; . = no result given; + = active, no number.

SMILES	KCNK3 block	hERG protect	KCNK9 inh	KCNQ1 act	KCNQ1 inh	KCNQ1 inh valid	CHO Tl flux	KCNQ2 inh	KCNQ1-KCNE1 inh	others
CC(C)N(Cc1nc(-c2ccccc2)no1)C(=O)C(Cl)(Cl)Cl	i	-10	i	i	i	.	.	.	.
O=C(COc1ccccc1)N(Cc1ccco1)c1ccc(O)cc1	i	-2	i	i	i	.	.	.	.
COC(=O)C1CCC(=O)N1C(c1ccc(OC)cc1)c1cc(OC)c(OC)c(OC)c1 (stereo not given)	i	.	.	.	.	.	.	.	.
S=C(NCCNC(=S)Nc1ccccc1Cl)Nc1ccccc1Cl	i	-5	i	i	7*	62*	0.59	82%*	i
COc1ccccc1CN1CCCC(N2CCN(c3ccccc3OC)CC2)C1 (stereo not given)	i	-12	i	i	i	.	.	.	.
Cc1ccc(Cl)c2c(N=Nc3ccccc3)c(O)[nH]c12	i	-5	i	i	6*	148*	0.29*	i	i
O=C(CSc1nnc2n1CCCN2C(=S)Nc1ccc(Cl)cc1)c1ccccc1	i	-20	i	i	9*	102*	0.53	i	70%*	KCNQ1 APC inh=i
O=C(N/C=C/c1ccccc1)Nc1ccc(Cl)cc1	i	-5	i	i	7*	62*	0.48	64%*	i
CN(C)C(CNc1ncnc2sccc12)c1cccs1 (stereo not given)	i	-20	i	i	i	.	.	.	.
COC(=O)N/N=C(\C)c1ccc(Br)cc1	i	-6	i	i	i	.	.	.	.
Clc1ccc(Cl)c2sc(N3CCCC3)nc12	i	-9	i	i	i	.	.	.	.
COc1ccc(C)cc1N=Nc1ccc(O)c2ncccc12	i	-7	i	i	i	.	.	.	.
O=C(N[C@@H](Cc1ccccc1)C(=O)OCc1ccccc1)c1nc[nH]c1C(=O)N1CCNCC1	i	.	.	.	.	.	.	.	.
Cc1ccc(Cl)cc1N1CCN(C(=O)c2cc3c(=O)[nH]c4ccccc4c3n2C)CC1	i	-30	i	i	12*	110*	0.51	104%*	i	KCNQ1 APC inh=i
CCOC(=O)C1=C(CC)Nc2ccccc2N=C1NC(=O)Nc1ccc(Cl)c(Cl)c1	i	-4	-6.9*	i	11*	116*	0.52	i	i	KCNQ1 APC inh=i
Cc1ccc(OCCCC(=O)NCc2ccco2)c(C)c1	.	-9	i	i	i	.	.	.	.
CC(C)c1ccc(-c2cc(C(=O)N3CCOCC3)c3cc(Br)ccc3n2)cc1	i	-12	i	i	6*	40*	0.43	131%*	i
CCOc1ccc(NC(=O)CSc2nnc(C3CC3)n2C2CC2)cc1	i	.	.	.	.	.	.	.	.
CC(=O)c1ccc(S(=O)(=O)NCCC(=O)OCC(=O)NCCc2ccccc2)cc1	i	-6	i	i	i	.	.	.	.
Cc1ccc(S(=O)(=O)NCC(=O)OCC(=O)NCc2cccs2)cc1	i	-15	i	i	i	.	.	.	.
Cc1ccc(OCC(O)CN2CCC(Cc3ccccc3)CC2)c(C)c1 (stereo not given)	i	-17	i	i	7*	31*	0.44	76%*	63%*
O=C(c1cc(COc2ccc3ncccc3c2)on1)N1CCCCCC1	i	-17	i	i	7*	114*	0.49	101%*	i	KCNQ1 APC inh=i
COc1ccc(-c2cc(C(F)(F)F)n3ncc(C(=O)NCc4ccco4)c3n2)cc1	i	-6	i	i	i	.	.	.	.
Cc1ccc(F)cc1NCC(=O)Nc1ccc(Br)cc1	i	-17	i	i	8*	70*	0.49	99%*	78%*
COc1ccc(NC(=O)c2ccc(CN3CCN(c4ccccc4)CC3)cc2)cc1	i	-4	i	i	6*	0	0.5	i	i
SMILES	KCNK3 block	hERG protect	KCNK9 inh	KCNQ1 act	KCNQ1 inh	KCNQ1 inh valid	CHO Tl flux	KCNQ2 inh	KCNQ1-KCNE1 inh	others
COc1ccc2c(c1)c(CC(=O)Nc1ccccc1OC)c(C)n2C(=O)c1ccc(Cl)cc1	i	-7	i	i	7*	43*	0.39	91%*	48%*
Cc1ccc(C)c(S(=O)(=O)NCc2ccc(C(=O)N3CCC(Cc4ccccc4)CC3)cc2)c1	i	-10	i	i	7*	77*	0.44	92%*	95%*
C=CC(C)(C)c1c2occc2c(O)c2ccc(=O)oc12	i	.	.	.	.	.	.	.	.
CCCC(C(=O)Nc1ccc(S(=O)(=O)N2CCCC2)cc1)c1ccccc1 (stereo not given)	i	-13	i	i	i	.	.	.	.
COc1ccc(C)cc1NC(=O)CSc1nc2ccccc2nc1N1CC(C)OC(C)C1 (stereo not given)	i	-9	i	i	7*	105*	0.44	95%*	121%*	KCNQ1 APC inh=i
Cc1cccc(Nc2nc(N)c([N+](=O)[O-])c(N3CC(C)CC(C)C3)n2)c1 (stereo not given)	i	-12	i	i	i	.	.	.	.
Cc1nn(-c2ccccc2)c(/N=C/c2ccccc2O)c1-c1ccccc1	i	-12	i	i	6*	119*	0.43	109%*	166%*	KCNQ1 APC inh=i
Cc1ccc(S(=O)(=O)Nc2cccc(C(=O)N3CCOCC3)c2)c(C)c1NS(C)(=O)=O	i	-11	i	i	i	.	.	.	.
CCCCC(=O)O[C@H]1CC[C@H]2[C@@H]3CCc4cc(O)ccc4[C@H]3CC[C@]12C	i	-5	i	i	6*	72*	0.44	63%*	100%*
O=C1NC2=C(C(=O)CCC2)C(c2ccc([N+](=O)[O-])cc2)N1 (stereo not given)	i	-5	i	i	i	.	.	.	.
C[C@@H]1COC(=O)[C@H](NC(=O)OCC2c3ccccc3-c3ccccc32)C/C=C\C[C@@H](CC(=O)N[C@H](CO)Cc2ccccc2)C(=O)N1	i	.	.	.	.	.	.	.	.
CC(C)Cn1c(N)c(C(=O)COC(=O)c2cc(-c3ccccc3)nc3ccccc23)c(=O)n(C)c1=O	i	-10	i	i	7*	106*	0.44	120%*	156%*	KCNQ1 APC inh=i
c1ccc(-c2noc(CN3CCN(c4ccccc4)CC3)n2)cc1	i	-10	i	i	i	.	.	.	.
